From ChEMBL document CHEMBL1641433, “Replacement of the double bond of antitubulin chalcones with triazoles and tetrazoles: Synthesis and biological evaluation” (Bioorg Med Chem Lett, 2011)
Calls of active or inactive are those of the source. The rule behind the calls is not given here.

How the values were obtained:
SH-SY5Y [1] = assay: Cytotoxicity against human SH-SY5Y cells assessed as cell viability at 10 uM after 48 hrs by MTT assay relative to control; assay type: functional; settings: for viability at 10 µM: read-out: Activity
Summary of the method: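 Single-concentration screen: SH-SY5Y cells given 10 µM compound for 48 h. Viability read by MTT and expressed as % of untreated control. Mean ± SEM of three replicates.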

SH-SY5Y [2] = assay: Cell cycle arrest in human SH-SY5Y cells assessed as accumulation at G0/G1 phase at 2 times IC50 concentration after 16 hrs by FACS analysis (reference value: 49 +/- 5.5%); assay type: functional
SH-SY5Y [3] = assay: Cell cycle arrest in human SH-SY5Y cells assessed as accumulation at S phase at 2 times IC50 concentration after 16 hrs by FACS analysis (reference value: 36 +/- 4%); assay type: functional
SH-SY5Y [4] = assay: Cell cycle arrest in human SH-SY5Y cells assessed as accumulation at G2/M phase at 2 times IC50 concentration after 16 hrs by FACS analysis (reference value: 15 +/- 4.8%); assay type: functional
SH-SY5Y [5] = assay: Cytotoxicity against human SH-SY5Y cells after 48 hrs by MTT assay; assay type: functional, cell-based
Summary of the method: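 SH-SY5Y neuroblastoma cells treated 48 h across a dose range. Viability/proliferation read by MTT. IC50 taken from dose–response curves, mean ± SEM of at least eight determinations from two separate experiments.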

[6] = Inhibition of tubulin polymerization

With `COc1cc(C(=O)c2cn(-c3cccc4ccccc34)nn2)cc(OC)c1OC` the Activity (SH-SY5Y [1]) was “inactive”.

In the case of `COc1cc(-n2cc(C(=O)c3cc(OC)c(OC)c(OC)c3)nn2)ccc1O`, the Activity (SH-SY5Y [1]) is reported as “inactive”.

In the case of `COc1ccc(-n2cc(C(=O)c3cc(OC)c(OC)c(OC)c3)nn2)cc1`, the Activity (SH-SY5Y [1]) is reported as “inactive”.

For `COc1cc(C(=O)c2cn(-c3ccc4c(c3)OCO4)nn2)cc(OC)c1OC`, the Activity (SH-SY5Y [1]) was “inactive”.

With `COc1ccc(-c2[nH]nnc2C(=O)c2cc(OC)c(OC)c(OC)c2)cc1` the viability at 10 µM (SH-SY5Y [1]) was > 70%.

With `COc1cc(C(=O)c2cn(-c3cc(OC)c(OC)c(OC)c3)nn2)cc(OC)c1OC` the Activity (SH-SY5Y [1]) was “inactive”.

In the case of `COc1cc(C(=O)c2cn(-c3ccc4ccccc4c3)nn2)cc(OC)c1OC`, the Activity (SH-SY5Y [1]) is reported as “inactive”.

In the case of `COc1ccc(-n2nnnc2C(=O)c2cc(OC)c(OC)c(OC)c2)cc1O`, the viability at 10 µM (SH-SY5Y [1]) is reported as 51.6%, the Activity (SH-SY5Y [2]) is reported as 41% and the Activity (SH-SY5Y [3]) is reported as 30%. For the same compound, the Activity (SH-SY5Y [4]) was 29%.

For `COc1cc(C(=O)c2cn(-c3ccc(OC(F)(F)F)cc3)nn2)cc(OC)c1OC`, the Activity (SH-SY5Y [1]) was “inactive”.

With `COc1ccccc1-n1cc(C(=O)c2cc(OC)c(OC)c(OC)c2)nn1` the Activity (SH-SY5Y [1]) was “inactive”.

For `COc1ccc(-n2cc(C(=O)c3cc(OC)c(OC)c(OC)c3)nn2)cc1F`, the Activity (SH-SY5Y [1]) was “inactive”.

In the case of `COc1cc(OC)cc(-n2cc(C(=O)c3cc(OC)c(OC)c(OC)c3)nn2)c1`, the Activity (SH-SY5Y [1]) is reported as “inactive”.

In the case of `COc1ccc(C(=O)c2nn[nH]c2-c2cc(OC)c(OC)c(OC)c2)cc1`, the viability at 10 µM (SH-SY5Y [1]) is reported as > 70%.

For `COc1cc(C(=O)c2cn(-c3cnc4ccccc4c3)nn2)cc(OC)c1OC`, the Activity (SH-SY5Y [1]) was “inactive”.

`COc1ccc(/C=C(\C)C(=O)c2cc(OC)c(OC)c(OC)c2)cc1O` gave an IC50 (SH-SY5Y [5]) of 0.21 nM and an IC50 [6] of 1800 nM.

With `COc1ccc(-n2cc(C(=O)c3cc(OC)c(OC)c(OC)c3)nn2)cc1O` the Activity (SH-SY5Y [1]) was “inactive”.

With `COc1cc(OC(F)(F)F)cc(-n2cc(C(=O)c3cc(OC)c(OC)c(OC)c3)nn2)c1` the Activity (SH-SY5Y [1]) was “inactive”.

With `COc1cccc(-n2cc(C(=O)c3cc(OC)c(OC)c(OC)c3)nn2)c1` the Activity (SH-SY5Y [1]) was “inactive”.

`COc1ccc(/C=C/C(=O)c2cc(OC)c(OC)c(OC)c2)cc1O` gave an IC50 (SH-SY5Y [5]) of 50 nM, a viability at 10 µM (SH-SY5Y [1]) of 17% and an IC50 [6] of 1000 nM. The Activity (SH-SY5Y [2]) was 23%, the Activity (SH-SY5Y [3]) was 48% and the Activity (SH-SY5Y [4]) was 30%.

In the case of `COc1cccc(-n2cc(C(=O)c3cc(OC)c(OC)c(OC)c3)nn2)c1O`, the Activity (SH-SY5Y [1]) is reported as “inactive”.

`COc1ccc(C#CC(=O)c2cc(OC)c(OC)c(OC)c2)cc1` showed a viability at 10 µM (SH-SY5Y [1]) of 27.7%, an Activity (SH-SY5Y [2]) of 79% and an Activity (SH-SY5Y [3]) of 16%. It also gave an Activity (SH-SY5Y [4]) of 6%.

With `COc1ccc(-n2cc(C(=O)c3cc(OC)c(OC)c(OC)c3)nn2)c(OC)c1` the Activity (SH-SY5Y [1]) was “inactive”.

`COc1ccc(C(=O)C#Cc2cc(OC)c(OC)c(OC)c2)cc1` gave a viability at 10 µM (SH-SY5Y [1]) of 20.4%, an Activity (SH-SY5Y [2]) of 76% and an Activity (SH-SY5Y [3]) of 18%. The Activity (SH-SY5Y [4]) was 8%.

With `COc1ccc(-n2cc(C(=O)c3cc(OC)c(OC)c(OC)c3)nn2)cc1[N+](=O)[O-]` the Activity (SH-SY5Y [1]) was “inactive”.

In the case of `COc1ccc(-n2cc(C(=O)c3cc(OC)c(OC)c(OC)c3)nn2)cc1OC`, the Activity (SH-SY5Y [1]) is reported as “inactive”.
